This is a sample that favours compounds with a hit; in the whole collection about 2.9% have one here.
SIRT5 block – blocks human SIRT5 desuccinylation of peptide. Purified SirT5, succinyl-peptide AMC, trypsin-coupled fluorescence. inhibition, % at 15 µM. Q9NXA8. hit rate 1.1% among 330,000; in the data active means inhibition above about 15%; inconclusive means no clear call, values can overlap the other calls
Target sequence (Q9NXA8 whole entry, looked up): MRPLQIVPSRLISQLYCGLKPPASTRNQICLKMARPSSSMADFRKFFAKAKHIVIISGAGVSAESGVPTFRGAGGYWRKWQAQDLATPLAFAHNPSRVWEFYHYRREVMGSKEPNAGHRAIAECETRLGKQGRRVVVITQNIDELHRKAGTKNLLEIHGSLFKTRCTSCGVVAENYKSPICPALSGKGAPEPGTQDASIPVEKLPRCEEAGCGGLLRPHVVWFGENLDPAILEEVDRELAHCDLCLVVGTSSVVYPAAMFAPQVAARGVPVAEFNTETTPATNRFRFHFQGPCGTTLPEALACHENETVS
DENV2 CPE rescue – DENV2-induced cell death inhibition | DENV2-infected cells, cytopathic effect rescue, plate reader | CPE inhibition, % at 9.99 µM | hit rate 1.7% among 350,000; in the data active means CPE inhibition above about 20%, passing the limit was not always enough; inconclusive means no clear call, values can overlap the other calls; tested in BHK-21 cells
E-selectin induc – E-selectin induction on HUVECs. activation, % at 7.58 µM. P16581. hit rate 0.37% among 260,000. HUVEC E-selectin immunofluorescence imaging; normalized: neutral wells 0, TNF-alpha wells 100;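 active means mean E-selectin-positive cell signal at least 10% of the positive control, reached in at least 60% of replicates, without over 20% cell loss; inconclusive means no rule given, readout overlaps actives, possibly toxicity-flagged; inactive means the rest, including those meeting only one limit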
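Assay system: HUVEC, human umbilical vein endothelial cells / Amount: 3,000 HUVEC/well / Controls: TNF-alpha positive control, DMSO neutral control / Compound dosing: single concentration / Medium: EGM-2 over gelatin coat / Evaluation: percent E-selectin-positive cells / Signal: immunofluorescence imaging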
A number is an active result; – = inactive; ? = inconclusive; · = not tested or not shown; ! = not confirmed by another sample.

SMILES	SIRT5 block	DENV2 CPE rescue	E-selectin induc
O=C(O)c1cccc(-c2csc(C(O)c3ccc(F)c(F)c3)n2)c1 (stereo not drawn)	·	41	–
COc1ccc(-c2csc(C(O)c3cccc(OC)c3)n2)cc1 (stereo not drawn)	·	52	–
Cc1ccc2cc(CCNC(=O)CC(C)C)c(=O)[nH]c2c1	–	–	–
O=C(COc1ccc2c(c1)OCO2)Nc1ccc(Cl)cn1	26	–	–
O=C(CNC(=O)C1COc2ccccc2O1)N/N=C\c1cccc(O)c1 (stereo not drawn)	·	·	–
COc1ccc(NC(=O)Nc2ccc3c(c2)C(=O)N([C@@H](C)CO)C[C@H](C)[C@H](CN(C)Cc2ccccc2)OCCCC[C@@H](C)O3)cc1	–	–	–
C[C@H]1CN([C@@H](C)CO)C(=O)Cc2cc(NS(=O)(=O)c3ccccc3)ccc2O[C@H]1CN(C)Cc1ccc(C(F)(F)F)cc1	–	–	42
COc1ccc(CCN(C)C(=O)c2cncc(Br)c2)cc1OC	–	–	–
Cc1cc(C)n(-c2ccc(NC(=O)C3CCCCN3C(=O)c3ccoc3)cc2)n1 (stereo not drawn)	–	36	–
CN(C)c1ccc(C=c2c3ccccc3n3c2cc(-c2ccccc2)[n+]3C)cc1	·	–	140
NC(=O)COc1ccc(NC(=O)CC23CC4CC(CC(C4)C2)C3)cc1	–	?	·
Cc1ccc2sc(NC(=O)C3CC3)nc2c1C	–	–	·
CCCN(C)C[C@H]1Oc2cc(C#Cc3ccc(F)cc3)ccc2S(=O)(=O)N([C@H](C)CO)C[C@@H]1C	15!	–	–
COc1cc(/C=C/C(=O)OCC(=O)c2c(N)n(C)c(=O)n(C)c2=O)ccc1O	–	–	·
COc1cc2c(cc1OC)[C@@]1(c3ccccc3)CCCC[C@H]1[C@@H]2NC(=O)C(F)(F)F	–	20	–
C[C@@H]1CN([C@@H](C)CO)C(=O)c2cc(C#CCN(C)C)cnc2O[C@@H]1CN(C)S(=O)(=O)c1ccccc1	–	–	–
COc1ccc(S(=O)(=O)Nc2ccc3c(c2)CC(=O)N([C@H](C)CO)C[C@@H](C)[C@H](CN(C)Cc2ccc(C(=O)O)cc2)O3)cc1	–	–	–
C[C@@H]1CN([C@H](C)CO)C(=O)c2cc(-c3ccc(C#N)cc3)cnc2O[C@@H]1CN(C)Cc1ccncc1	–	–	–
COc1cccc(-c2cnc3c(NC=O)cc(-c4ccc(N5CCN(C)CC5)cc4)cn23)c1	–	–	–
CO[C@H]1CN(C)C(=O)c2cc(NC(=O)Nc3ccc(Cl)cc3)ccc2OC[C@H](C)NC[C@H]1C	·	·	66.3
CCc1nc2sc(C(C)=O)c(N)c2c2c1CCCC2	–	?	·
CC1CC(NC(=O)c2cc3c(=O)n4ccccc4nc3n2C)CC(C)(C)C1 (stereo not drawn)	15.0	–	·
COC(=O)c1ccc(Sc2ccccn2)c([N+](=O)[O-])c1	–	87.9	·
O=C(C[C@H]1CC[C@@H]2[C@H](COC[C@@H](O)CN2Cc2ccccc2)O1)N[C@@H]1CCN(Cc2ccccc2)C1	–	–	–
O=C(NCCN1CCOCC1)C(=O)NCC1OCCN1S(=O)(=O)c1ccc(F)cc1 (stereo not drawn)	–	–	–
SMILES	SIRT5 block	DENV2 CPE rescue	E-selectin induc
CN(Cc1ccccc1)C(=O)COc1ccc(N(C)S(=O)(=O)c2ccc(F)cc2)cc1	17.9	–	–
c1cc(-c2ccc(C3[C@H]4CNC[C@@H]3N4CC3CCOCC3)cc2)ccn1 (stereo partly drawn)	–	–	–
CCOc1ccc2c(c1)sc(N)[n+]2Cc1cc(C)cc2cccnc12	·	·	–
OC[C@H]1[C@H](c2ccc(C#CC3(O)CCCC3)cc2)[C@H]2CN(Cc3cncnc3)CCCCN21	21.2	–	–
COc1ccc(CN(C)C(=O)COC(=O)c2ccc(-c3ccccc3)cc2)c(OC)c1OC	–	–	–
O=C(N/N=C/c1c[nH]c2ccccc12)c1ccc2c(c1)OCCO2	–	–	–
O=C(CN1CCCc2ccccc21)Nc1cccc(S(=O)(=O)N2CCOCC2)c1	–	–	–
CNC[C@@H]1Oc2ncc(C3=CCCC3)cc2C(=O)N([C@@H](C)CO)C[C@@H]1C	·	·	–
CCOc1cc(C(=O)Nc2ccc(S(=O)(=O)N3CCOCC3)cc2)cc(OCC)c1OCC	–	·	·
COCC(=O)Nc1ccc2c(c1)[C@@H]1C[C@H](CC(=O)O)O[C@@H](CO)[C@@H]1O2	–	–	–
C=CCN1C=C2C(=O)C(C)(OC(=O)c3ccc(OC)cc3)C(=O)C(c3ccco3)=C2C=C1CCCC (stereo not drawn)	·	–	–
CC(C)NC(=O)CN(Cc1ccc(F)cc1)C(=O)CCC(=O)Nc1nccs1	–	–	–
CN(C)C(=O)C[C@@H]1CC[C@@H](NC(=O)c2ccc(F)cc2)[C@H](CO)O1	–	45	–
CN(Cc1ccccc1)C(=O)C1CCCN1S(=O)(=O)c1ccc(Cl)cc1 (stereo not drawn)	–	–	·
C[C@H]1CCCCO[C@H](CN(C)CC2CCCCC2)[C@@H](C)CN([C@@H](C)CO)C(=O)c2cc(NC(=O)Nc3ccccc3)ccc2O1	–	–	–
C[C@@H]1CN([C@@H](C)CO)C(=O)c2cc(-c3cccc(F)c3)cnc2O[C@H]1CN(C)C(=O)Nc1cc(F)ccc1F	23	–	–
S=C(NCc1ccco1)Nc1ccc(Oc2ccccc2)cc1	–	–	–
Cc1ccc(S(=O)(=O)CCC(=O)OCC(=O)N2CCN(S(=O)(=O)c3ccc(Cl)cc3)CC2)cc1	–	–	–
Cc1cc(C)cc(N2C(=O)CS(=O)(=O)C2c2ccccc2)c1 (stereo not drawn)	–	–	·
O=C1NC[C@H](CCCCN2C[C@@H](Cc3ccccc3)N(Cc3ccccc3)C(=O)C2=O)N(CCC2CCCCC2)C1=O	–	–	·
C[C@@H]1CN([C@@H](C)CO)C(=O)c2cc(NS(C)(=O)=O)ccc2O[C@@H](C)CCCCO[C@@H]1CN(C)S(=O)(=O)c1ccc(F)cc1	–	–	–
CCC(=O)N1CC2(C1)CN(C(=O)CN1CCOCC1)[C@H](CO)c1[nH]c3cc(OC)ccc3c12	·	30	–
Cn1cnc(S(=O)(=O)N[C@H]2CC[C@H](CC(=O)NCC3CCCCC3)O[C@@H]2CO)c1	–	–	–
O=C(COC(=O)CCc1nc2ccccc2s1)NC(=O)NCc1ccco1	–	–	·
CCOc1ccccc1NC(=O)N1CCC(NC(=O)C2CCCCC2)CC1	–	–	34.6
SMILES	SIRT5 block	DENV2 CPE rescue	E-selectin induc
O=C1C(=Cc2cn(-c3ccccc3)nc2-c2ccc(OCc3ccc(Cl)cc3)cc2)SC(=S)N1CCS(=O)(=O)O	37	–	–
CC(C)C[C@@H]1COc2cc(NCCO)ccc2S(=O)(=O)N1	–	59.4	–
CC(CN1CCCC1)OC(=O)c1ccccc1Cl (stereo not drawn)	17.9	?	·
Clc1ccc(-c2nc3ccc(Br)cn3c2Cc2ccsc2)cc1	–	?	–
CCOC(=O)CCCCCC(=O)Nc1ccc2c(c1)C(=O)N([C@@H](C)CO)C[C@@H](C)[C@H](CN(C)C(=O)c1ccncc1)OCCCC[C@H](C)O2	–	–	–
CCOc1ccc(C(=O)N/N=C/c2cc([N+](=O)[O-])cs2)cc1	–	–	–
O=C(/C=C/c1cccs1)Nc1ccncc1	35	–	–

Screens from PubChem.
